Source: ChEMBL document CHEMBL3425508, “Discovery of potent hexapeptide agonists to human neuromedin u receptor 1 and identification of their serum metabolites” (ACS Med Chem Lett, 2015)
Active and inactive are the calls of the source. The rule behind the calls is not given here. Residues, ends and D or L forms follow the SMILES beside them. *: point of attachment. Acetyl(2-thienyl) = O=C(Cc1cccs1)*; Hydrocinnamoyl = O=C(CCc1ccccc1)*; PhAc = O=C(Cc1ccccc1)*; X1 = O=C(CCc1cccs1)*

Tests used:
Serum [1] = test: Retention time in 25% rat serum treated with 1 mM (S)-2-((S)-2-((S)-1-((S)-2-((S)-2-((S)-3-(1H-indol-3-yl)-2-(2-(thiophen-2-yl)acetamido)propanamido)-3-(4-fluorophenyl)propanamido)-5-guanidinopentanoyl)pyrrolidine-2-carboxamido)-5-guanidinopentanamido)succinamide incubated for 30 mins at 37 degC by RP-HPLC method; assay type: ADME, cell-free; details: 0.5 h
Summary of the method: (§1)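 Peptides incubated in 25% rat serum at 37 °C and sampled over time (10, 30, 60 min). Samples extracted on Sep-Pak C18 cartridges and analysed by C18 RP-HPLC with UV detection at 220 nm. Metabolites identified by mass spectrometry. Recovery of intact peptide measured at 10 or 60 min, in triplicate.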

Serum [2] = test: Drug level in 25% rat serum treated with 1 mM (S)-2-((S)-2-((S)-1-((6S,9S,12S)-12-((1H-indol-3-yl)methyl)-1-amino-9-benzyl-1-imino-8,11,14-trioxo-15-(thiophen-2-yl)-2,7,10,13-tetraazapentadecanecarbonyl)pyrrolidine-2-carboxamido)-5-guanidinopentanamido)succinamide assessed as compound formation at 37 degC by RP-HPLC method; assay type: ADME, cell-free; summary of the method: as §1
Neuromedin-U receptor 2 = Neuromedin-U receptor 2 (Homo sapiens, UniProt Q9GZQ4); test: Agonist activity at human NMUR2 expressed in CHO cells assessed as intracellular calcium flux at 1 and 10 nM by Fluo-4 AM dye based fluorometric imaging method relative to 1000 nM human neuromedin U; assay type: functional, cell-based
Sequence of Neuromedin-U receptor 2 (Q9GZQ4 whole entry): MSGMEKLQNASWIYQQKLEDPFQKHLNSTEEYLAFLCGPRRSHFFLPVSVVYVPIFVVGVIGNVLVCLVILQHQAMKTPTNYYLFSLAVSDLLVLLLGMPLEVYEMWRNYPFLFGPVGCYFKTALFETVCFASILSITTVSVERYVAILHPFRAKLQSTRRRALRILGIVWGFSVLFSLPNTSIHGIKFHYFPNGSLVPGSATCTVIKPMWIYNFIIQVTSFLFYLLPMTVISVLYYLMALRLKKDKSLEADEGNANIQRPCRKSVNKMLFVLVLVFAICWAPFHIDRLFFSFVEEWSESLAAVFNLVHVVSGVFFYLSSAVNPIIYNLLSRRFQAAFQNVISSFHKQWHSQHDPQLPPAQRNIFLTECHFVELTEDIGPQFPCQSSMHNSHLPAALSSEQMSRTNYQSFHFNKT

[3] = molecular target: T1, Neuromedin-U receptor 1 (Homo sapiens) (UniProt Q9HB89); test: Agonist activity at human NMUR1 expressed in CHO cells assessed as intracellular calcium flux at 1 and 10 nM by Fluo-4 AM dye based fluorometric imaging method relative to 1000 nM human neuromedin U; assay type: functional, cell-based
T1 sequence (whole entry): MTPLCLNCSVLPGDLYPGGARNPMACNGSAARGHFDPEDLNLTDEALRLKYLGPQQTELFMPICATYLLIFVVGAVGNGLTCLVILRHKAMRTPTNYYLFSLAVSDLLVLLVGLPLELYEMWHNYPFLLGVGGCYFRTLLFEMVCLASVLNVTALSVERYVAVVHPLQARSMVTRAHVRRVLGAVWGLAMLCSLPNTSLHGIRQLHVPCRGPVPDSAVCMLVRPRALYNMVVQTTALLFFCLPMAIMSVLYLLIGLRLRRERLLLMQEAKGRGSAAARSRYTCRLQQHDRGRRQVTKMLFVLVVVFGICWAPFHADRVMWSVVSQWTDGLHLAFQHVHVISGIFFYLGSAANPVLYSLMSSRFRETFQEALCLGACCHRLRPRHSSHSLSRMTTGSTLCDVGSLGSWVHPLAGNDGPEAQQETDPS

Serum [4] = test: Drug level in 25% rat serum treated with 1 mM (S)-2-((S)-2-((S)-1-((6S,9S,12S)-1-amino-9-benzyl-1-imino-12-isobutyl-8,11,14-trioxo-16-phenyl-2,7,10,13-tetraazahexadecanecarbonyl)pyrrolidine-2-carboxamido)-5-guanidinopentanamido)succinamide assessed as compound formation at 37 degC by RP-HPLC method; assay type: ADME, cell-free; summary of the method: as §1
[5] = Drug metabolism in 25% rat serum assessed as drug recovery at 1 mM incubated for 60 mins at 37 degC by RP-HPLC method; assay type: ADME, cell-free; details: read-out: Drug recovery; summary of the method: as §1
Serum [6] = test: Drug metabolism in 25% rat serum assessed as formation of 3-phenylpropionyl-Leu1-Phe2-OH at 1 mM at 37 degC by RP-HPLC method; assay type: ADME, cell-free; details: 1000 µM; summary of the method: as §1
Serum [7] = test: Drug metabolism in 25% rat serum assessed as formation of 3-phenylpropionyl-Leu1-Phe2-Arg3-Pro4-Arg5-OH at 1 mM at 37 degC by RP-HPLC method; assay type: ADME, cell-free; details: 1000 µM; summary of the method: as §1
Serum [8] = test: Drug metabolism in 25% rat serum assessed as cleavage at Arg(5)-Asn(6) site at 1 mM at 37 degC by RP-HPLC method; assay type: ADME, cell-free; details: 1000 µM; summary of the method: as §1
[9] = Drug metabolism in 25% rat serum assessed as drug recovery at 1 mM incubated for 10 mins at 37 degC by RP-HPLC method; assay type: ADME, cell-free; details: read-out: Drug recovery; summary of the method: as §1
Serum [10] = test: Drug metabolism in 25% rat serum assessed as cleavage at Phe(2)-Arg(3) site at 1 mM at 37 degC by RP-HPLC method; assay type: ADME, cell-free; details: 1000 µM; summary of the method: as §1

Row | Activity (Neuromedin-U receptor 2) | Activity [3] | Drug metabolism (Serum [4]) | Structure (SMILES) | other results
1 | – | – | – | O=C(Cc1cccs1)N[C@@H](Cc1c[nH]c2ccccc12)C(=O)N[C@@H](Cc1ccc(F)cc1)C(=O)O | Retention_time (Serum [1]): 61.2 min
2 | – | – | – | O=C(Cc1cccs1)N[C@@H](Cc1c[nH]c2ccccc12)C(=O)N[C@@H](Cc1ccccc1)C(=O)O | Drug metabolism (Serum [2]): metabolite_detected
3 | inactive | inactive | – | N=C(N)NCCC[C@H](NC(=O)[C@@H]1CCCN1C(=O)[C@H](CCCNC(=N)N)NC(=O)[C@H](Cc1ccccc1)NC(=O)[C@H](Cc1ccccc1)NC(=O)CCc1ccccc1)C(=O)N[C@@H](CC(N)=O)C(N)=O (Hydrocinnamoyl-FFRPRN-NH2) | –
4 | – | – | metabolite_detected | CC(C)C[C@H](NC(=O)CCc1ccccc1)C(=O)N[C@@H](Cc1ccccc1)C(=O)N[C@@H](CCCNC(=N)N)C(=O)N1CCC[C@H]1C(=O)N[C@@H](CCCNC(=N)N)C(=O)O (Hydrocinnamoyl-LFRPR-OH) | remaining at 1 h, 1000 µM [5]: 56.9%
5 | Active | Active | metabolite_detected | CC(C)C[C@H](NC(=O)CCc1ccccc1)C(=O)N[C@@H](Cc1ccccc1)C(=O)N[C@@H](CCCNC(=N)N)C(=O)N1CCC[C@H]1C(=O)N[C@@H](CCCNC(=N)N)C(=O)N[C@@H](CC(N)=O)C(N)=O (Hydrocinnamoyl-LFRPRN-NH2) | Drug metabolism (Serum [6]): metabolite_detected; Drug metabolism (Serum [7]): metabolite_detected; Drug metabolism (Serum [8]): metabolite_detected; remaining at 10 min, 1000 µM [9]: 64%; Drug metabolism (Serum [10]): metabolite_detected
6 | – | – | metabolite_detected | CC(C)C[C@H](NC(=O)CCc1ccccc1)C(=O)N[C@@H](Cc1ccccc1)C(=O)O (Hydrocinnamoyl-Leu-Phe-OH) | –
7 | inactive | inactive | – | N=C(N)NCCC[C@H](NC(=O)[C@@H]1CCCN1C(=O)[C@H](CCCNC(=N)N)NC(=O)[C@H](Cc1ccccc1)NC(=O)[C@H](Cc1ccccc1)NC(=O)Cc1ccccc1)C(=O)N[C@@H](CC(N)=O)C(N)=O (PhAc-FFRPRN-NH2) | –
8 | Active | Active | – | N=C(N)NCCC[C@H](NC(=O)[C@@H]1CCCN1C(=O)[C@H](CCCNC(=N)N)NC(=O)[C@H](Cc1ccccc1)NC(=O)[C@H](Cc1ccccc1)NC(=O)CCc1cccs1)C(=O)N[C@@H](CC(N)=O)C(N)=O (X1-FFRPRN-NH2) | –
9 | Active | Active | – | N=C(N)NCCC[C@H](NC(=O)[C@@H]1CCCN1C(=O)[C@H](CCCNC(=N)N)NC(=O)[C@H](Cc1ccccc1)NC(=O)[C@H](Cc1ccccc1)NC(=O)Cc1cccs1)C(=O)N[C@@H](CC(N)=O)C(N)=O ({Acetyl(2-thienyl)}-FFRPRN-NH2) | –
10 | – | – | – | N=C(N)NCCC[C@H](NC(=O)[C@@H]1CCCN1C(=O)[C@H](CCCNC(=N)N)NC(=O)[C@H](Cc1ccccc1)NC(=O)[C@H](Cc1c[nH]c2ccccc12)NC(=O)Cc1cccs1)C(=O)O ({Acetyl(2-thienyl)}-WFRPR-OH) | Drug metabolism (Serum [2]): metabolite_detected; remaining at 1 h, 1000 µM [5]: 44.7%
